Bioassay records as filed in PubChem.
An excerpt weighted towards active compounds, which were near 4.3% of everything screened.
APP 5'UTR act – APP 5'UTR luciferase reporter activation; SH-SY5Y APP 5'UTR luciferase reporter, luminescence; zero percent = DMSO vehicle wells; activation, % at 2 µM; hit rate 1% among 190,000; AID 1276;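 active = activation above a set limit, based on mean plus 3 SD of controls, cut at about 140% in these data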
STAT1 act – increases IFN-gamma driven STAT1 reporter signal; NIH 3T3 STAT1-luciferase reporter, luminescence; 100% = IFN-gamma alone, no compound; activation (% of control), % at 5.5 µM; hit rate 2.6% among 200,000; AID 932;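 active = activation above the screen-wide mean activation plus 3 SD, cut at about 130% in these data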
FLuc act counter – affects firefly luciferase, flagging false hits in luciferase stimulation screens. activation factor at 10 µM. P08659. AID 1027. 200,000 tested, under 10 active. ATPlite luciferase biochemical, luminescence, 10 min; 0 = ATP-free wells, 1 = DMSO control;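 active = luciferase activation factor, scaled between plate controls, of at least 2 with compound at 10 µM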
Target sequence (P08659 whole entry, looked up): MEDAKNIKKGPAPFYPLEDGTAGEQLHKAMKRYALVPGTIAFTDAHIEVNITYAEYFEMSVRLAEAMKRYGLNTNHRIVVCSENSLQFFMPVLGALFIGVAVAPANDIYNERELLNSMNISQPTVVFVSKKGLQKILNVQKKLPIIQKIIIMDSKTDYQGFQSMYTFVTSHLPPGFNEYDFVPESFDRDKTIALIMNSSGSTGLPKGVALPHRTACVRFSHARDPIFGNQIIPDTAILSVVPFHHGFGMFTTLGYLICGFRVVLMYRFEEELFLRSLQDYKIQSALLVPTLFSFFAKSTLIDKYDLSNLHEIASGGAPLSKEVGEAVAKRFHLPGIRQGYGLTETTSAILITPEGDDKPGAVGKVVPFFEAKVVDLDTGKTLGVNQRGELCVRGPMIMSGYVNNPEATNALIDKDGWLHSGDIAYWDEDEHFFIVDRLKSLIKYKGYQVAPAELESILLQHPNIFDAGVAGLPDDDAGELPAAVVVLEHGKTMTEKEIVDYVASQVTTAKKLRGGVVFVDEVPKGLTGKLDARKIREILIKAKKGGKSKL
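System: luciferase plus luciferin reagent, cell-free; medium: PBS as buffer for the ATP substrate; dosing: test compounds dosed from 2 mM stocks in 100% DMSO; timing: 10 min post-reagent at room temperature; measured by: luminescence measurement of luciferase light output; evaluation: luciferase activation, seen as luminescence increase over controls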
FLuc inh counter – inhibits firefly luciferase, flagging false hits in luciferase inhibition screens | ATPLite firefly luciferase biochemical luminescence, 10 min | inhibition, % at 10 µM | hit rate 1.5% among 200,000;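 active = inhibition above about 50% when tested at 10 µM, limit read from the data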
NF-kB neuron act – raises NF-kB expression in human neuronal cells. hit rate 1.6% among 190,000. NF-kB reporter expression; active compounds read high. fold change at 12.5 µM. AID 1239; in the data active = fold change above about 3.3
Numbers stand for hits; - = inactive; . = not tested or not shown.

SMILES	APP 5'UTR act	STAT1 act	FLuc act counter	FLuc inh counter	NF-kB neuron act
Fc1ccc(NCc2n[nH]c(=S)n2Cc2ccccc2)cc1	-	-	-	-	-
Cc1cc(C(=O)OCc2nc3ccccc3s2)c(C)o1	-	132	-	-	-
O=C(Nc1ccc2oc(-c3cccnc3)nc2c1)c1cccnc1	-	-	-	-	-
C/C(=N\NC(=O)c1nc2ccccn2c1C)c1ccco1	-	136	-	-	-
Cc1oc(-c2ccc3c(c2)OCCO3)cc1C(=O)O	-	-	-	62	-
O=c1ccn(-c2cccc(C(F)(F)F)c2)nc1-c1ccn(-c2cccc(Cl)c2)n1	-	-	-	-	-
Cc1cc(C(=O)Nc2sc3c(c2C#N)CCC3)no1	-	-	-	65.9	-
CC(C)C(=O)Nc1cccc(-c2cn3ccsc3n2)c1	-	-	-	-	-
COc1ccccc1C(=O)Nc1ccc2c3c(cccc13)CC2	-	132	-	-	-
CCN(CC)C(=O)COc1ccc(/C(C)=N/NC(=O)c2ccccc2Br)cc1	-	-	-	-	-
CCOc1ccc(-c2noc(-c3ccncc3)n2)cc1OCC	-	-	-	-	-
C/C(=N\Nc1nccnc1Cl)c1c(F)c(F)c(F)c(F)c1F	-	-	-	-	-
CNC(=S)Nc1ccc(-c2nc3ccc(C)cc3s2)cc1	172	-	-	-	.
Cc1cccc(/C(N)=N/OC(=O)c2ccco2)c1	163	-	-	56	6.4
Cc1ccsc1C(=O)N/N=C/C=C/c1ccccc1[N+](=O)[O-]	-	-	-	-	-
COc1ccc(-c2nnc(SC(C)C(=O)NNC(=O)c3ccc(C)cc3)o2)cc1 (stereo unspecified)	-	-	-	-	-
COc1ccc(Cl)cc1NC(=O)CN(C)CC(=O)NC(C)c1ccccc1 (stereo unspecified)	-	-	-	-	-
COc1cccc(-c2nc(CS(=O)(=O)CC(=O)NCCCN3CCc4ccccc4C3)c(C)o2)c1	-	-	-	-	-
CC(=NC1CCCCC1)C1=C(O)c2ccccc2C1=O	-	148	-	58	.
COc1ccc(-c2cc(C(=O)NCC(C)C)no2)cc1	-	133	-	-	5
CCN(CC(=O)Nc1ccc(Cl)c(S(=O)(=O)N(C)C)c1)CC(=O)NC(C)C	-	-	-	-	-
Cc1oc(CSCC2CCCO2)cc1C(=O)O (stereo unspecified)	-	148.2	-	-	-
CC1CCC/C(=C\Nc2ccc3c(c2)OCO3)C1=O (stereo unspecified)	-	133.2	-	-	-
O=C(O)c1cccc(COc2ccccc2Cl)c1	.	.	-	63.0	14.5
CCC(=O)Nc1ccc(NC(=O)c2ccco2)cc1	-	131	-	-	-
SMILES	APP 5'UTR act	STAT1 act	FLuc act counter	FLuc inh counter	NF-kB neuron act
CN(C)c1ccc(/C=N/NC(=O)c2ccnn2C)cc1	-	-	-	-	4.4
Cc1ccc(N2C(=O)C3N=NN(CC(=O)N4N=C(c5ccccc5)CC4c4ccccc4)C3C2=O)cc1 (stereo unspecified)	-	-	-	-	-
Fc1cccc(/C=N/Nc2ccccn2)c1	-	138	-	-	-
COc1ccc(C=O)cc1Cn1ccnc1C	-	-	-	-	-
CCOC(=O)c1sc(NS(=O)(=O)c2ccccc2Cl)nc1C	-	-	-	-	-
COC(=O)CC1=NN(c2nc3ccccc3s2)C(=O)/C1=C/N(C)C	-	-	-	72	-
O=C(NCc1ccccc1)NC(=O)c1ccccc1	-	-	-	-	-
CN=C1S/C(=C\c2cc(C)n(-c3ccccc3F)c2C)C(=O)N1C	-	-	-	81.5	-
O=C(CSc1ccccn1)N/N=C/C=C/c1ccccc1	-	-	-	-	-
C(=N\c1nc2ccccc2[nH]1)/c1cccs1	-	-	-	71	-
O=C(Nc1ccc2c(c1)OCCO2)c1ccc2ccccc2n1	220	137	-	62	9.2
O=C(O)/C(=C\c1ccccc1OC(F)F)Sc1nnc(-c2ccc(F)cc2)o1	-	-	-	-	-
CCOc1ccc(OCCn2c(=S)[nH]c3c(N)ncnc32)cc1	-	-	-	-	-
CCCc1ccc(OCC(=O)O)cc1	-	-	-	-	-
O=C(CN1C(=O)NC2(CCCCC2)C1=O)NCc1cccs1	-	-	-	-	-
CC(=O)Nc1ccc(C(=O)Cn2c3[n+](c4c(F)c(F)ccc42)CCCCC3)cc1	-	-	-	-	-
COc1ccc(/C=N/NC(=O)c2ccoc2C)cc1OC	-	132	-	-	-
N/C(=N\N=C\c1ccc2c(c1)OCO2)c1nonc1N	221.0	131.9	-	78.5	7.59
CC(=O)c1cccc2c(O)c(C3=Nc4ccccc4C3=O)[nH]c12	-	-	-	-	4.1
O=C(CN1C(=O)/C(=C\c2cccc(Cl)c2)Oc2ccccc21)N1CCN(c2ccccn2)CC1	-	-	-	-	-
COC(=O)C1=C(O)/C(=C\c2cc(C)n(-c3ccccc3F)c2C)N=C1C	-	-	-	64	-
Nc1nc(-c2ccc3c(c2)CCO3)cs1	-	-	-	-	-
Cc1cc(/C=N/NC(N)=S)c(C)n1-c1cccc(Cl)c1	-	-	-	-	-
O=C(OCc1csc(-c2ccccc2)n1)c1ccc(O)cc1	-	150	-	-	-
O=C(/C=C/Nc1ccccc1)c1ccc(Oc2ncccn2)cc1	-	155.6	-	-	3.54
SMILES	APP 5'UTR act	STAT1 act	FLuc act counter	FLuc inh counter	NF-kB neuron act
CCCn1cc(NC(=O)c2cc(-c3ccccc3)on2)cn1	-	130	-	-	3.6
CCOc1ccc(N2CC(=O)N(c3ccc(OCC)cc3)CC2=O)cc1	-	-	-	-	-
Cc1nn(CCCC(=O)Nc2nccs2)c(C)c1[N+](=O)[O-]	-	-	-	-	-
O=C(NCCc1ccccc1)Nc1ccc2c(c1)OCO2	-	140	-	-	4.3
CCC(Oc1ccccc1)C(=O)NCc1ccc(S(N)(=O)=O)cc1 (stereo unspecified)	-	-	-	-	-
O=C(Cc1ccc(F)cc1)N/N=C/c1ccccn1	-	-	-	-	-
CCS(=O)(=O)N1Cc2ccccc2CC1C(=O)Nc1nc2ccccc2[nH]1 (stereo unspecified)	182	-	-	-	-
O=C(CCN1C(=O)c2ccccc2C1=O)Nc1ccc(-c2cn3ccsc3n2)cc1	-	-	-	-	-
O=C(c1cccnc1)N1CCN(c2ccc3ccccc3n2)CC1	-	-	-	-	-
O=C1CN(C(=S)NC(=O)c2ccc(-c3ccccc3)cc2)CCN1	-	133	-	-	-
O=C(COC(=O)c1cncc(Br)c1)NCCC1=CCCCC1	-	-	-	-	-
Cc1ccc(C(=O)NC2CCCCC2)cc1	-	139	-	-	-
CCOC(=O)Cc1csc(NC(=O)c2cc3c(s2)CCCC3)n1	-	-	-	61	-
O=C(COc1ccccc1)n1nc(-c2ccc(Cl)cc2)nc1NCc1ccco1	-	143	-	-	-
Cc1cc(C)n2nc(-c3ccccc3)cc2n1	-	142	-	-	3.7
CC(=O)Nc1ccc2oc(-c3ccccc3Br)nc2c1	162	-	-	-	7.3
